Active and inactive are the calls of the source. The rule behind the calls is not given here.
Key:
Rattus norvegicus [1] = test: Neurotoxicity in Sprague-Dawley rat at 30 mg/kg, po after 4 hrs; type: toxicity, organism-based; details: in vivo
Method in brief: (§1)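 Sprague-Dawley rats were given 30 mg/kg orally in 0.5% methylcellulose. Neurotoxicity was checked at 0.25, 0.5, 1.0, 2.0 and 4 h after dosing. Results are given as number of rats showing neurotoxicity/number tested.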

Rattus norvegicus [2] = test: Neurotoxicity in Sprague-Dawley rat at 30 mg/kg, po after 2 hrs; type: toxicity, organism-based; details: in vivo; method in brief: as §1
Rattus norvegicus [3] = test: Neurotoxicity in Sprague-Dawley rat at 30 mg/kg, po after 1 hr; type: toxicity, organism-based; details: in vivo; method in brief: as §1
Rattus norvegicus [4] = test: Neurotoxicity in Sprague-Dawley rat at 30 mg/kg, po after 0.25 hrs; type: toxicity, organism-based; details: in vivo; method in brief: as §1
Rattus norvegicus [5] = test: Neurotoxicity in Sprague-Dawley rat at 30 mg/kg, po after 0.5 hrs; type: toxicity, organism-based; details: in vivo; method in brief: as §1
Rattus norvegicus [6] = test: Anticonvulsant activity in Sprague-Dawley rat assessed as protection against maximal electroshock-induced seizures at 30 mg/kg, po after 4 hrs; type: functional, organism-based
Method in brief: (§2)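 Sprague-Dawley rats were given 30 mg/kg p.o. in 0.5% methylcellulose. Maximal electroshock was applied at 0.25, 0.5, 1.0, 2.0 and 4 h after dosing. Results are reported as number of rats protected / number tested.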

Rattus norvegicus [7] = test: Anticonvulsant activity in Sprague-Dawley rat assessed as protection against maximal electroshock-induced seizures at 30 mg/kg, po after 2 hrs; type: functional, organism-based; method in brief: as §2
Rattus norvegicus [8] = test: Anticonvulsant activity in Sprague-Dawley rat assessed as protection against maximal electroshock-induced seizures at 30 mg/kg, po after 1 hr; type: functional, organism-based; method in brief: as §2
Rattus norvegicus [9] = test: Anticonvulsant activity in Sprague-Dawley rat assessed as protection against maximal electroshock-induced seizures at 30 mg/kg, po after 0.5 hrs; type: functional, organism-based; method in brief: as §2
Rattus norvegicus [10] = test: Anticonvulsant activity in Sprague-Dawley rat assessed as protection against maximal electroshock-induced seizures at 30 mg/kg, po after 0.25 hrs; type: functional, organism-based; method in brief: as §2
Mus musculus [11] = test: Neurotoxicity in albino Carworth Farms No.1 mouse at 300 mg/kg, ip after 0.5 hrs by rotarod test; type: toxicity, organism-based; details: in vivo
Method in brief: (§3)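 Mice (albino Carworth Farms No.1) were dosed i.p. at 30, 100 or 300 mg/kg in 0.5% methylcellulose. They were tested 0.5 and 4 h later on a 1-inch knurled rod rotating at 6 rpm. Neurotoxicity was scored if a mouse could not stay on the rod for at least 1 min in each of three trials. Results are given as animals toxic/animals tested, with deaths noted.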

Mus musculus [12] = test: Neurotoxicity in albino Carworth Farms No.1 mouse at 100 mg/kg, ip after 0.5 hrs by rotarod test; type: toxicity, organism-based; details: in vivo; method in brief: as §3
Mus musculus [13] = test: Anticonvulsant activity in albino Carworth Farms No.1 mouse assessed as protection against subcutaneous dosed pentetrazol-induced seizures at 300 mg/kg, ip after 4 hrs; type: functional, organism-based
Method in brief: (§4)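 Mouse i.p. screen in Carworth Farms No.1 albino mice at 30, 100 or 300 mg/kg in 0.5% methylcellulose. Testing was at 0.5 and 4 h after injection, by maximal electroshock or by subcutaneous pentetrazol challenge. Scoring was number protected / number used.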

Mus musculus [14] = test: Neurotoxicity in albino Carworth Farms No.1 mouse at 30 mg/kg, ip after 0.5 hrs by rotarod test; type: toxicity, organism-based; details: in vivo; method in brief: as §3
Mus musculus [15] = test: Anticonvulsant activity in albino Carworth Farms No.1 mouse assessed as protection against subcutaneous dosed pentetrazol-induced seizures at 300 mg/kg, ip after 0.5 hrs; type: functional, organism-based; method in brief: as §4
Mus musculus [16] = test: Anticonvulsant activity in albino Carworth Farms No.1 mouse assessed as protection against subcutaneous dosed pentetrazol-induced seizures at 100 mg/kg, ip after 4 hrs; type: functional, organism-based; method in brief: as §4
Mus musculus [17] = test: Anticonvulsant activity in albino Carworth Farms No.1 mouse assessed as protection against subcutaneous dosed pentetrazol-induced seizures at 100 mg/kg, ip after 0.5 hrs; type: functional, organism-based; method in brief: as §4
Mus musculus [18] = test: Anticonvulsant activity in albino Carworth Farms No.1 mouse assessed as protection against subcutaneous dosed pentetrazol-induced seizures at 30 mg/kg, ip after 4 hrs; type: functional, organism-based; method in brief: as §4
Mus musculus [19] = test: Anticonvulsant activity in albino Carworth Farms No.1 mouse assessed as protection against subcutaneous dosed pentetrazol-induced seizures at 30 mg/kg, ip after 0.5 hrs; type: functional, organism-based; method in brief: as §4
Mus musculus [20] = test: Anticonvulsant activity in albino Carworth Farms No.1 mouse assessed as protection against maximal electroshock-induced seizures at 300 mg/kg, ip after 4 hrs; type: functional, organism-based; method in brief: as §4
Mus musculus [21] = test: Anticonvulsant activity in albino Carworth Farms No.1 mouse assessed as protection against maximal electroshock-induced seizures at 300 mg/kg, ip after 0.5 hrs; type: functional, organism-based; method in brief: as §4
Mus musculus [22] = test: Anticonvulsant activity in albino Carworth Farms No.1 mouse assessed as protection against maximal electroshock-induced seizures at 100 mg/kg, ip after 4 hrs; type: functional, organism-based; method in brief: as §4
Mus musculus [23] = test: Anticonvulsant activity in albino Carworth Farms No.1 mouse assessed as protection against maximal electroshock-induced seizures at 100 mg/kg, ip after 0.5 hrs; type: functional, organism-based; method in brief: as §4
Mus musculus [24] = test: Anticonvulsant activity in albino Carworth Farms No.1 mouse assessed as protection against maximal electroshock-induced seizures at 30 mg/kg, ip after 0.5 hrs; type: functional, organism-based; method in brief: as §4
Mus musculus [25] = test: Anticonvulsant activity in albino Carworth Farms No.1 mouse assessed as protection against maximal electroshock-induced seizures at 30 mg/kg, ip after 4 hrs; type: functional, organism-based; method in brief: as §4
Mus musculus [26] = test: Neurotoxicity in albino Carworth Farms No.1 mouse at 30 mg/kg, ip after 4 hrs by rotarod test; type: toxicity, organism-based; details: in vivo; method in brief: as §3
Mus musculus [27] = test: Neurotoxicity in albino Carworth Farms No.1 mouse at 100 mg/kg, ip after 4 hrs by rotarod test; type: toxicity, organism-based; details: in vivo; method in brief: as §3
Mus musculus [28] = test: Neurotoxicity in albino Carworth Farms No.1 mouse at 300 mg/kg, ip after 4 hrs by rotarod test; type: toxicity, organism-based; details: in vivo; method in brief: as §3
[29] = Lipophilicity of the compound using 95% methanol in water at 1 mg/ml by RT-TLC analysis; type: physicochemical; details: buffer
Method in brief: (§5)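 Reversed-phase TLC with a methanol–water mobile phase at the stated methanol content (v/v). Compounds were spotted from 1 mg/mL methanol solutions after 1 h chamber saturation and located under UV light. Rf was measured and RM = log(1/Rf − 1) calculated.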

[30] = Lipophilicity of the compound using 90% methanol in water at 1 mg/ml by RT-TLC analysis; type: physicochemical; details: buffer; method in brief: as §5
[31] = Lipophilicity of the compound using 85% methanol in water at 1 mg/ml by RT-TLC analysis; type: physicochemical; details: buffer; method in brief: as §5
[32] = Lipophilicity of the compound using 75% methanol in water at 1 mg/ml by RT-TLC analysis; type: physicochemical; details: buffer; method in brief: as §5
[33] = Lipophilicity of the compound using 65% methanol in water at 1 mg/ml by RT-TLC analysis; type: physicochemical; details: buffer; method in brief: as §5
[34] = Lipophilicity of the compound at 1 mg/ml by RT-TLC analysis relative to 0% methanol; type: physicochemical; details: methanol/water
Method in brief: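 Reversed-phase TLC used methanol–water mobile phases of 95–65% methanol. Compounds were applied from 1 mg/mL methanol solutions after 1 h chamber saturation, with UV detection. RM = log(1/Rf − 1) was calculated at each methanol level and extrapolated linearly (RM = RM0 + bC) to 0% methanol to give RM0.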

Mus musculus [35] = test: Anticonvulsant activity in ip dosed albino Carworth Farms No.1 mouse assessed as protection against subcutaneous dosed pentetrazol-induced seizures after 0.25 hrs; type: functional; details: Carworth Farms No.1, 0.25 h
Method in brief: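 Quantitative i.p. evaluation in Carworth Farms No.1 albino mice, with graded doses in 0.5% methylcellulose. MES, scPTZ or 6-Hz (32 mA) seizure tests were run at 0.25 h.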

Rattus norvegicus [36] = test: Anticonvulsant activity in po dosed Sprague-Dawley rat assessed as protection against subcutaneous dosed pentetrazol-induced seizures after 0.5 hrs; type: functional
Method in brief: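 Sprague-Dawley rats received graded oral doses suspended or dissolved in 0.5% methylcellulose. Challenge was maximal electroshock or subcutaneous pentetrazol at the stated time after dosing.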

[37] = Hepatotoxicity against human HepG2 cells assessed as cell viability at 10 uM after 24 hrs by MTT assay relative to control; type: toxicity, cell-based; details: read-out: Activity
Method in brief: (§6)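 HepG2 cells (EMEM, 10% FBS, 37 °C, 5% CO₂) were seeded at 1 × 10⁴ per well and cultured overnight. They were then exposed to increasing compound concentrations for 24 h. MTT reagent was added for 3 h and formazan crystals dissolved before reading. Data are mean ± SD of at least three independent experiments, relative to untreated control.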

[38] = Hepatotoxicity against human HepG2 cells assessed as cell viability at 25 uM after 24 hrs by MTT assay relative to control; type: toxicity, cell-based; details: read-out: Activity; method in brief: as §6
[39] = Hepatotoxicity against human HepG2 cells assessed as cell viability at 50 uM after 24 hrs by MTT assay relative to control
[40] = Hepatotoxicity against human HepG2 cells assessed as cell viability at 100 uM after 24 hrs by MTT assay relative to control
in vitro [41] = details: human, HepG2 cells
in vitro [42] = details: human, HepG2 cells; remark: listed apart in the source
in vitro [43] = details: human, HepG2 cells; remark: listed apart in the source
in vitro [44] = details: human, HepG2 cells; remark: listed apart in the source

Structure (SMILES)	Activity (Rattus norvegicus [1])	Activity (Rattus norvegicus [2])	Activity (Rattus norvegicus [3])	Activity (Rattus norvegicus [4])	Activity (Rattus norvegicus [5])	Activity (Rattus norvegicus [6])	Activity (Rattus norvegicus [7])	Activity (Rattus norvegicus [8])	Activity (Rattus norvegicus [9])	Activity (Rattus norvegicus [10])	Activity (Mus musculus [11])	Activity (Mus musculus [12])	Activity (Mus musculus [13])	Activity (Mus musculus [14])	Activity (Mus musculus [15])	Activity (Mus musculus [16])	Activity (Mus musculus [17])	Activity (Mus musculus [18])	Activity (Mus musculus [19])	Activity (Mus musculus [20])	other results
CC(=O)OC(C)CNC(=O)/C=C/c1ccccc1 (racemic)	Non-toxic	Non-toxic	Non-toxic	Non-toxic	Non-toxic	inactive	inactive	inactive	inactive	inactive	Non-toxic	Non-toxic	inactive	Non-toxic	Active	inactive	inactive	inactive	inactive	Active	Activity (Mus musculus [21]): Active; Activity (Mus musculus [22]): inactive; Activity (Mus musculus [23]): inactive; Activity (Mus musculus [24]): inactive; Activity (Mus musculus [25]): inactive; Activity (Mus musculus [26]): Non-toxic; Activity (Mus musculus [27]): Non-toxic; Activity (Mus musculus [28]): Non-toxic; Rm [29]: -0.58; Rm [30]: -0.48; Rm [31]: -0.19; Rm [32]: -0.1; Rm [33]: 0.25; Rm [34]: 2.003
NC(=O)N1c2ccccc2C=Cc2ccccc21 [CARBAMAZEPINE]																					ED50 (Mus musculus [35]): > 50 mg/kg; ED50 (Rattus norvegicus [36]): > 250 mg/kg
CC(=O)OCC(C)NC(=O)/C=C/c1ccccc1 (racemic)	Non-toxic	Non-toxic	Non-toxic	Non-toxic	Non-toxic	inactive	inactive	inactive	inactive	inactive	Non-toxic	Non-toxic	inactive	Non-toxic	inactive	inactive	inactive	inactive	inactive	inactive	Activity (Mus musculus [21]): Active; Activity (Mus musculus [22]): inactive; Activity (Mus musculus [23]): Active; Activity (Mus musculus [24]): inactive; Activity (Mus musculus [25]): inactive; Activity (Mus musculus [26]): Non-toxic; Activity (Mus musculus [27]): Non-toxic; Activity (Mus musculus [28]): Non-toxic; Rm [29]: -0.58; Rm [30]: -0.48; Rm [31]: -0.21; Rm [32]: -0.07; Rm [33]: 0.19; Rm [34]: 1.88
COc1cccc2c1C(=O)c1c(O)c3c(c(O)c1C2=O)C[C@@](O)(C(=O)CO)C[C@@H]3O[C@H]1C[C@H](N)[C@H](O)[C@H](C)O1 [DOXORUBICIN]																					viability at 24 h, 10 µM [37]: 77.4%; viability at 24 h, 25 µM [38]: 65.3%; viability at 24 h, 50 µM [39]: 51.6%; viability at 24 h, 100 µM [40]: 44.9%; viability at 24 h, 10 µM (in vitro [41]): 91%; viability at 24 h, 25 µM (in vitro [42]): 83%; viability at 24 h, 50 µM (in vitro [43]): 75%; viability at 24 h, 100 µM (in vitro [44]): 48%

— ChEMBL document CHEMBL3739352, “Anticonvulsant activity, crystal structures, and preliminary safety evaluation of N-trans-cinnamoyl derivatives of selected (un)modified aminoalkanols” (Eur J Med Chem, 2016)
